In brackets after ≈: the same amount, converted by molar mass.
Legend:
[1] = Association constant to Ac2-L-Lys-D-Ala-D-Ala determined at pH 9; Value ranges from (9.5E4-3.5E5)
[2] = test system: Staphylococcus haemolyticus; assay: Minimum inhibitory concentration against Staphylococcus haemolyticus L 602; format: functional
Summary of the method: (§1)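 MIC (µg/mL) by microbroth dilution in Iso-Sensitest broth; final inoculum 10^4 cfu/mL; 24 h at 37 °C in air.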

[3] = test system: Staphylococcus epidermidis; assay: Minimum inhibitory concentration against Staphylococcus epidermidis ATCC 12228; format: functional; summary of the method: as §1
[4] = test system: Staphylococcus aureus; assay: Minimum inhibitory concentration against Staphylococcus aureus L 165; format: functional; summary of the method: as §1
[5] = test system: Enterococcus faecalis; assay: Minimum inhibitory concentration against Enterococcus faecalis ATCC 7080; format: functional
Summary of the method: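 Microbroth dilution MIC (µg/mL), final inoculum 10^4 cfu/mL, incubated 24 h at 37 °C in air.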

[6] = test system: Streptococcus pyogenes; assay: Efficacy of compound administered perorally against Streptococcus pyogenes L 49 Septicemia in mouse; format: functional; conditions: po
Summary of the method: (§2)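 Mice were infected intraperitoneally with about 10^5 Strep. pyogenes L 49 cells, about 100 times the 50% lethal dose. Groups of 5–8 mice were treated once right after challenge, by the route stated in the line. ED50 (mg/kg) was derived from percentage survival at each dose on day 7 (Spearman-Kärber).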

[7] = test system: Streptococcus pyogenes; assay: Efficacy of compound administered subcutaneously against Streptococcus pyogenes L 49 Septicemia in mouse; format: functional; conditions: sc; summary of the method: as §2
[8] = test system: Streptococcus pyogenes; assay: Minimum inhibitory concentration against Streptococcus pyogenes L 49; format: functional
Summary of the method: (§3)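 MIC (µg/mL) by microbroth dilution in Todd-Hewitt broth, final inoculum 10^4 cfu/mL, incubated 24 h at 37 °C in air.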

[9] = test system: Streptococcus pneumoniae; assay: Minimum inhibitory concentration against Streptococcus pneumoniae L 44; format: functional; summary of the method: as §3

Row | SMILES | Ka [1] | MIC [2] | MIC [3] | MIC [4] | MIC [5] | ED50 [6] | ED50 [7] | MIC [8] | MIC [9]
1 | CC(=O)N[C@@H]1[C@H](O[C@@H]2c3ccc(c(Cl)c3)Oc3cc4cc(c3O[C@@H]3O[C@@H](CO)[C@@H](O)[C@H](O)[C@@H]3NC(=O)CCCCCCC(C)C)Oc3ccc(cc3Cl)C[C@H]3NC(=O)[C@H](N)c5ccc(O)c(c5)Oc5cc(O)cc(c5)[C@H](NC3=O)C(=O)N[C@H]4C(=O)N[C@H]3C(=O)N[C@@H]2C(=O)N[C@H](C(=O)NCCCNCCCCN)c2cc(O)cc(O[C@H]4O[C@H](CO)[C@@H](O)[C@@H](O)[C@@H]4O)c2-c2cc3ccc2O)O[C@@H](CO)[C@@H](O)[C@@H]1O | 350000 M⁻¹ | 0.125 µg/mL (≈ 0.0623 µM) | 0.063 µg/mL (≈ 0.0314 µM) | 0.125 µg/mL (≈ 0.0623 µM) | 0.125 µg/mL (≈ 0.0623 µM) | 81 mg/kg | 0.05 mg/kg | 0.063 µg/mL (≈ 0.0314 µM) | 0.125 µg/mL (≈ 0.0623 µM)
2 | CC(=O)N[C@@H]1[C@H](O[C@@H]2c3ccc(c(Cl)c3)Oc3cc4cc(c3O[C@@H]3O[C@@H](CO)[C@@H](O)[C@H](O)[C@@H]3NC(=O)CCCCCCC(C)C)Oc3ccc(cc3Cl)C[C@H]3NC(=O)[C@H](N)c5ccc(O)c(c5)Oc5cc(O)cc(c5)[C@H](NC3=O)C(=O)N[C@H]4C(=O)N[C@H]3C(=O)N[C@@H]2C(=O)N[C@H](C(=O)NCCNCCNCCNCCNCCN)c2cc(O)cc(O[C@H]4O[C@H](CO)[C@@H](O)[C@@H](O)[C@@H]4O)c2-c2cc3ccc2O)O[C@@H](CO)[C@@H](O)[C@@H]1O | 350000 M⁻¹ | 0.125 µg/mL (≈ 0.0597 µM) | 0.063 µg/mL (≈ 0.0301 µM) | 0.25 µg/mL (≈ 0.119 µM) | 0.125 µg/mL (≈ 0.0597 µM) | 112 mg/kg | 0.08 mg/kg | 0.063 µg/mL (≈ 0.0301 µM) | 0.125 µg/mL (≈ 0.0597 µM)
3 | CC(=O)N[C@@H]1[C@H](O[C@@H]2c3ccc(c(Cl)c3)Oc3cc4cc(c3O[C@@H]3O[C@@H](CO)[C@@H](O)[C@H](O)[C@@H]3NC(=O)CCCCCCC(C)C)Oc3ccc(cc3Cl)C[C@H]3NC(=O)[C@H](N)c5ccc(O)c(c5)Oc5cc(O)cc(c5)[C@H](NC3=O)C(=O)N[C@H]4C(=O)N[C@H]3C(=O)N[C@@H]2C(=O)N[C@H](C(=O)NCCCNCCCCNCCCN)c2cc(O)cc(O[C@H]4O[C@H](CO)[C@@H](O)[C@@H](O)[C@@H]4O)c2-c2cc3ccc2O)O[C@@H](CO)[C@@H](O)[C@@H]1O | 350000 M⁻¹ | 0.125 µg/mL (≈ 0.0606 µM) | 0.063 µg/mL (≈ 0.0305 µM) | 0.125 µg/mL (≈ 0.0606 µM) | 0.125 µg/mL (≈ 0.0606 µM) | 81 mg/kg | 0.03 mg/kg | 0.063 µg/mL (≈ 0.0305 µM) | 0.125 µg/mL (≈ 0.0606 µM)
4 | CC(=O)N[C@@H]1[C@H](O[C@@H]2c3ccc(c(Cl)c3)Oc3cc4cc(c3O[C@@H]3O[C@@H](CO)[C@@H](O)[C@H](O)[C@@H]3NC(=O)CCCCCCC(C)C)Oc3ccc(cc3Cl)C[C@H]3NC(=O)[C@H](N)c5ccc(O)c(c5)Oc5cc(O)cc(c5)[C@H](NC3=O)C(=O)N[C@H]4C(=O)N[C@H]3C(=O)N[C@@H]2C(=O)N[C@H](C(=O)NCCN(CCN)CCN)c2cc(O)cc(O[C@H]4O[C@H](CO)[C@@H](O)[C@@H](O)[C@@H]4O)c2-c2cc3ccc2O)O[C@@H](CO)[C@@H](O)[C@@H]1O | 350000 M⁻¹ | 0.125 µg/mL (≈ 0.0623 µM) | 0.063 µg/mL (≈ 0.0314 µM) | 0.125 µg/mL (≈ 0.0623 µM) | 0.063 µg/mL (≈ 0.0314 µM) | 58 mg/kg | 0.04 mg/kg | 0.063 µg/mL (≈ 0.0314 µM) | 0.063 µg/mL (≈ 0.0314 µM)
5 | CC(=O)N[C@@H]1[C@H](O[C@@H]2c3ccc(c(Cl)c3)Oc3cc4cc(c3O[C@@H]3O[C@@H](CO)[C@@H](O)[C@H](O)[C@@H]3NC(=O)CCCCCCC(C)C)Oc3ccc(cc3Cl)C[C@H]3NC(=O)[C@H](N)c5ccc(O)c(c5)Oc5cc(O)cc(c5)[C@H](NC3=O)C(=O)N[C@H]4C(=O)N[C@H]3C(=O)N[C@@H]2C(=O)N[C@H](C(=O)O)c2cc(O)cc(O[C@H]4O[C@H](CO)[C@@H](O)[C@@H](O)[C@@H]4O)c2-c2cc3ccc2O)O[C@@H](CO)[C@@H](O)[C@@H]1O |  | 8 µg/mL (≈ 4.26 µM) | 0.125 µg/mL (≈ 0.0665 µM) | 0.125 µg/mL (≈ 0.0665 µM) | 0.125 µg/mL (≈ 0.0665 µM) | > 170 mg/kg | 0.12 mg/kg | 0.063 µg/mL (≈ 0.0335 µM) | 0.063 µg/mL (≈ 0.0335 µM)
6 | CC(=O)N[C@@H]1[C@H](O[C@@H]2c3ccc(c(Cl)c3)Oc3cc4cc(c3O[C@@H]3O[C@@H](CO)[C@@H](O)[C@H](O)[C@@H]3NC(=O)CCCCCCC(C)C)Oc3ccc(cc3Cl)C[C@H]3NC(=O)[C@H](N)c5ccc(O)c(c5)Oc5cc(O)cc(c5)[C@H](NC3=O)C(=O)N[C@H]4C(=O)N[C@H]3C(=O)N[C@@H]2C(=O)N[C@H](C(=O)N2CCNCCNCCNCCNCCNCC2)c2cc(O)cc(O[C@H]4O[C@H](CO)[C@@H](O)[C@@H](O)[C@@H]4O)c2-c2cc3ccc2O)O[C@@H](CO)[C@@H](O)[C@@H]1O | 350000 M⁻¹ | 8 µg/mL (≈ 3.77 µM) | 0.125 µg/mL (≈ 0.059 µM) | 0.25 µg/mL (≈ 0.118 µM) | 0.125 µg/mL (≈ 0.059 µM) |  |  | 0.063 µg/mL (≈ 0.0297 µM) | 0.063 µg/mL (≈ 0.0297 µM)
7 | CC(=O)N[C@@H]1[C@H](O[C@@H]2c3ccc(c(Cl)c3)Oc3cc4cc(c3O[C@@H]3O[C@@H](CO)[C@@H](O)[C@H](O)[C@@H]3NC(=O)CCCCCCC(C)C)Oc3ccc(cc3Cl)C[C@H]3NC(=O)[C@H](N)c5ccc(O)c(c5)Oc5cc(O)cc(c5)[C@H](NC3=O)C(=O)N[C@H]4C(=O)N[C@H]3C(=O)N[C@@H]2C(=O)N[C@H](C(=O)NCCNCCCNCCN)c2cc(O)cc(O[C@H]4O[C@H](CO)[C@@H](O)[C@@H](O)[C@@H]4O)c2-c2cc3ccc2O)O[C@@H](CO)[C@@H](O)[C@@H]1O | 350000 M⁻¹ | 0.125 µg/mL (≈ 0.0618 µM) | 0.063 µg/mL (≈ 0.0312 µM) | 0.125 µg/mL (≈ 0.0618 µM) | 0.125 µg/mL (≈ 0.0618 µM) |  |  | 0.063 µg/mL (≈ 0.0312 µM) | 0.125 µg/mL (≈ 0.0618 µM)
8 | CC(=O)N[C@@H]1[C@H](O[C@@H]2c3ccc(c(Cl)c3)Oc3cc4cc(c3O[C@@H]3O[C@@H](CO)[C@@H](O)[C@H](O)[C@@H]3NC(=O)CCCCCCC(C)C)Oc3ccc(cc3Cl)C[C@H]3NC(=O)[C@H](N)c5ccc(O)c(c5)Oc5cc(O)cc(c5)[C@H](NC3=O)C(=O)N[C@H]4C(=O)N[C@H]3C(=O)N[C@@H]2C(=O)N[C@H](C(=O)NCCCN2CCCCNCCCC2)c2cc(O)cc(O[C@H]4O[C@H](CO)[C@@H](O)[C@@H](O)[C@@H]4O)c2-c2cc3ccc2O)O[C@@H](CO)[C@@H](O)[C@@H]1O | 350000 M⁻¹ | 0.125 µg/mL (≈ 0.0606 µM) | 0.063 µg/mL (≈ 0.0306 µM) | 0.125 µg/mL (≈ 0.0606 µM) | 0.125 µg/mL (≈ 0.0606 µM) | 90 mg/kg | 0.08 mg/kg | 0.063 µg/mL (≈ 0.0306 µM) | 0.125 µg/mL (≈ 0.0606 µM)
9 | CC(=O)N[C@@H]1[C@H](O[C@@H]2c3ccc(c(Cl)c3)Oc3cc4cc(c3O[C@@H]3O[C@@H](CO)[C@@H](O)[C@H](O)[C@@H]3NC(=O)CCCCCCC(C)C)Oc3ccc(cc3Cl)C[C@H]3NC(=O)[C@H](N)c5ccc(O)c(c5)Oc5cc(O)cc(c5)[C@H](NC3=O)C(=O)N[C@H]4C(=O)N[C@H]3C(=O)N[C@@H]2C(=O)N[C@H](C(=O)NCCCNCCCNCCCN)c2cc(O)cc(O[C@H]4O[C@H](CO)[C@@H](O)[C@@H](O)[C@@H]4O)c2-c2cc3ccc2O)O[C@@H](CO)[C@@H](O)[C@@H]1O | 350000 M⁻¹ | 0.125 µg/mL (≈ 0.061 µM) | 0.063 µg/mL (≈ 0.0307 µM) | 0.125 µg/mL (≈ 0.061 µM) | 0.125 µg/mL (≈ 0.061 µM) | 80 mg/kg | 0.06 mg/kg | 0.063 µg/mL (≈ 0.0307 µM) | 0.125 µg/mL (≈ 0.061 µM)
10 | CC(=O)N[C@@H]1[C@H](O[C@@H]2c3ccc(c(Cl)c3)Oc3cc4cc(c3O[C@@H]3O[C@@H](CO)[C@@H](O)[C@H](O)[C@@H]3NC(=O)CCCCCCC(C)C)Oc3ccc(cc3Cl)C[C@H]3NC(=O)[C@H](N)c5ccc(O)c(c5)Oc5cc(O)cc(c5)[C@H](NC3=O)C(=O)N[C@H]4C(=O)N[C@H]3C(=O)N[C@@H]2C(=O)N[C@H](C(=O)NCCNCCN)c2cc(O)cc(O[C@H]4O[C@H](CO)[C@@H](O)[C@@H](O)[C@@H]4O)c2-c2cc3ccc2O)O[C@@H](CO)[C@@H](O)[C@@H]1O | 350000 M⁻¹ | 0.25 µg/mL (≈ 0.127 µM) | 0.063 µg/mL (≈ 0.0321 µM) | 0.25 µg/mL (≈ 0.127 µM) | 0.125 µg/mL (≈ 0.0636 µM) | 60 mg/kg | 0.09 mg/kg | 0.063 µg/mL (≈ 0.0321 µM) | 0.125 µg/mL (≈ 0.0636 µM)
